Apaf-1 inh = inhibitors of human Apaf-1 apoptosome, primary screen, biochemical, DEVD-Rh110 fluorescence, uHTS. Apoptotic protease-activating factor 1 (Homo sapiens), O14727. reconstituted apoptosome caspase-3 activity. inhibition, % at 20 µM. 0.71% of 330,000 active; active = inhibition of at least 40% at 20 µM;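 note: plate controls were DMSO wells for no effect and DEVD-CHO caspase inhibitor wells for full effect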
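detection = Rh110 fluorescence intensity | test system = biochemical Apaf-1 apoptosome reconstitution | also added = cytochrome c and DEVD-Rh110 substrate | schedule = 30 min plus 50 min, RT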
MEKK3 PB1 HTS = modulators of MEKK3-MEK5 PB1 binding, primary screen, biochemical, wildtype MEKK3, multiplex bead flow cytometry, Alexa488-MEK5 | Mitogen-activated protein kinase kinase kinase 3 (Homo sapiens), Q99759 | bead-based flow cytometry, Alexa488-MEK5 binding to MEKK3; actives lie on both sides; 0 = blocked by unlabeled MEK5, 100 = vehicle | 1.4% of 290,000 active | binding response (% of control), % at 10 µM;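 active = binding response more than 3 SD above or below the average of its plate-row segment, actives on both sides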;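 note: Alexa488 bead fluorescence after subtracting the streptavidin-only scavenger bead signal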
UBC13 polyUb = UBC13 polyubiquitin chain formation inhibitors, primary screen, biochemical, TR-FRET, uHTS; Ubiquitin-conjugating enzyme E2 N (Homo sapiens), P61088; inhibition, % at 20 µM; 0.47% of 330,000 active; in the data active = inhibition above about 45%, passing the limit was not always enough
MEKK2 WT-MEK5 = modulators of MEK5 binding to wildtype MEKK2, primary screen, biochemical, multiplex bead flow cytometry, Alexa488-MEK5 | Mitogen-activated protein kinase kinase kinase 2 (Homo sapiens), Q9Y2U5 | Alexa488-MEK5 binding to MEKK2 WT; actives lie on both sides | binding response (% of control), % at 10 µM | 1.1% of 290,000 active; in the data active = binding response below about 67% or above about 130%
MEKK2 mut-MEK5 = MEK5 binding signal on mutant MEKK2 PB1, primary screen, biochemical, multiplex bead flow cytometry, Alexa488-MEK5; Alexa488-MEK5 binding to MEKK2 mutant; percent response, % at 10 µM; 0.35% of 290,000 active; in the data active = percent response above about 24%, passing the limit was not always enough
PREPL inh = PREPL enzyme inhibitors, primary screen, biochemical, fluorescence polarization; Prolyl endopeptidase-like (Homo sapiens), Q4J6C6; recombinant PREPL, fluorescence polarization activity-based probe; inhibition, % at 5.96 µM; 0.68% of 320,000 active; AID 2751, 2010; in the data active = inhibition above about 43%;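 note: 0% = enzyme with DMSO and 100% = wells lacking enzyme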
MEKK2wt confirm = modulators of MEK5 binding to wildtype MEKK2, confirmation, biochemical, single concentration, multiplex bead flow cytometry. shares compounds with MEKK3 PB1 HTS. Alexa488-MEK5 binding to MEKK2 WT; actives lie on both sides. binding response (% of control), % at 10 µM. 2.4% of 5,900 active; in the data active = binding response below about 16% or above about 210%; inactive = in between
MEKK2mut-MEK5 = mutant MEKK2 PB1-MEK5 binding signal retest – biochemical, single concentration, multiplex bead flow cytometry, confirmation; percent response, % at 10 µM; Alexa488-MEK5 binding to MEKK2 mutant; shares compounds with MEKK3 PB1 HTS; 2% of 5,900 active; in the data active = percent response mostly above about 71%, no sharp cut-off; inactive = mostly below about 38%;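 note: higher means compound restores mutant binding toward wildtype level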
MEKK3-MEK5 inh = MEKK3 wild-type PB1 binding to MEK5, inhibitors, confirmation, biochemical, bead multiplex flow cytometry, single concentration, wildtype; 1.8% of 5,900 active; AID 1894, 2009; shares compounds with MEKK3 PB1 HTS; Alexa488-MEK5 binding to MEKK3; stronger effect = lower value; binding response (% of control), % at 10 µM;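 active = binding response below 72% of control, or above a set upper limit, though filed actives all read lower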;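 note: 100% = DMSO only wells and 0% = binding blocked by excess unlabeled MEK5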
Starred values were filed as active, the others as inactive; x = no result shown; [ ] = another dose, or the depositor's remark. Sampled rows, rich in hits. Any-hit rate of the full collection: about 3.1%.

SMILES	Apaf-1 inh	MEKK3 PB1 HTS	UBC13 polyUb	MEKK2 WT-MEK5	MEKK2 mut-MEK5	PREPL inh	MEKK2wt confirm	MEKK2mut-MEK5	MEKK3-MEK5 inh
COc1ccnc2c1c(=O)n(Cc1c(F)cccc1Cl)c(=O)n2C	2.6	100.0	9.4	102.0	4.0	9.2	x	x	x
CCCCCC(=O)Nc1cccc(C2=NOC3(C2)C[C@H](C(N)=O)N(C(=O)CC#N)C3)c1 (some centres undefined)	x	1.0*[inhibitor]	x	1.0*[inhibitor]	-14.0	x	99.0	-12.0	100.0
Cc1occc1C(=O)NNC(=O)c1ccc(F)cc1	-4.9	0.0*[inhibitor]	5.8	-1.0*[inhibitor]	-17.0	0.4	104.0	2.0	103.0
O=C(NCCS(=O)(=O)N1CCN(c2ccccc2F)CC1)c1cccc(Br)c1	11.8	102.0	11.3	101.0	2.0	-31.6	x	x	x
COc1cc(S(=O)(=O)n2nc(C)cc2C)c(OC)cc1Cl	-4.4	2.0*[inhibitor]	-1.4	-2.0*[inhibitor]	-27.0	1.4	102.0	0.0	99.0
Cc1ccccc1C(=O)c1cccn1CC(=O)NCc1ccc(Cl)cc1	-91.7	94.0	14.7	96.0	-3.0	-10.1	x	x	x
Cc1ccc(OCC(=O)NCCCNC(=O)c2ccccn2)cc1C	-1.5	99.0	7.8	98.0	0.0	-8.9	x	x	x
CC(=O)Nc1ccc(S(=O)(=O)NCCC(=O)OC(C)C(=O)NC2(C#N)CCCCC2)cc1 (centres undefined)	-1.9	x	3.6	x	x	3.9	x	x	x
CN1CCN(Cc2cc(Cl)c3cccnc3c2OC(=O)c2cccs2)CC1	-1.5	72.0*[inhibitor]	-1.5	94.0	-1.0	9.5	105.0	-1.0	100.0
CC(Nc1nc(N2CCCCC2)nc2ccccc12)c1ccccc1 (centres undefined)	22.8	108.0	32.1	210.0*	34.0	3.0	140.0	18.0	109.0
CC(NC1CCCC1)c1ccccc1 (centres undefined)	0.1	88.0	-6.3	98.0	-3.0	24.8	x	x	x
COc1ccc(Cn2c(-c3ccc(Br)cc3)c[n+]3ccccc23)cc1	8.3	110.0	8.0	140.0*	36.0	-2.4	118.0	11.0	106.0
O=C(NCc1ccccc1Cl)C1CCC(CNc2nc(=S)[nH]c3ccccc23)CC1 (centres undefined)	21.5	70.0	-5.7	14.0*	-12.0	7.5	x	x	x
COc1ccc(OCC(=O)NNC(=S)NC(=O)c2ccc(Br)o2)cc1	4.4	99.0	6.6	103.0	5.0	-0.4	x	x	x
CCN(CCNCC(O)COc1ccccc1C(C)C)c1cccc(C)c1 (centres undefined)	32.7	109.0	31.6	174.0*	44.0*	13.0	169.0	29.0	95.0
COc1ccc(C(CC(=O)N2CCCCC2)c2c(O)cc(OC)cc2OC)cc1 (centres undefined)	23.5	81.0	8.3	72.0	-2.0	-3.9	x	x	x
CCCn1c(N)c(C(=O)CSc2n[nH]c(-c3ccc(C)cc3)n2)c(=O)[nH]c1=O	0.0	x	4.7	x	x	-0.9	x	x	x
Cc1sc(NC(=O)CSc2nnc(C(C)C)n2C)c(C#N)c1C	11.4	106.0	3.4	104.0	3.0	15.9	x	x	x
CCCN1CCC(=O)N(CCSc2ccc(NC(C)=O)cc2)CC1	-4.3	71.0*[inhibitor]	2.8	108.0	1.0	0.9	98.0	-4.0	97.0
COc1cccc(C(=O)Nc2cccc(-c3ccccc3)c2)c1	18.8	103.0	9.5	103.0	1.0	-7.7	x	x	x
O=C(COC(=O)c1ccc(Br)c(S(=O)(=O)N2CCOCC2)c1)NC1CC1	0.1	x	3.6	x	x	4.5	x	x	x
Cc1cc(Br)ccc1NC(=O)CCSc1ccccc1	0.0	100.0	-5.4	97.0	4.0	0.2	x	x	x
COc1ccc(/C=N/Nc2cc(C)nc3ccccc23)cc1	37.6	112.0	16.6	228.0*	43.0*	42.2	177.0	48.0	111.0
O=C(c1ccccc1)c1c[nH]c(C(=O)NCCCn2ccnc2)c1	2.4	104.0	-1.4	103.0	19.0	-4.1	x	x	x
COc1cc([N+](=O)[O-])ccc1NC(=O)CC1SC(=Nc2ccc(F)cc2)N(CCC2=CCCCC2)C1=O (centres undefined)	13.5	112.0	-16.8	97.0	-1.0	15.8	x	x	x
SMILES	Apaf-1 inh	MEKK3 PB1 HTS	UBC13 polyUb	MEKK2 WT-MEK5	MEKK2 mut-MEK5	PREPL inh	MEKK2wt confirm	MEKK2mut-MEK5	MEKK3-MEK5 inh
COC(=O)c1ccc2c(=O)n(-c3ccccc3)c(SCN3C(=O)c4ccccc4C3=O)nc2c1	-4.7	74.0*[inhibitor]	-6.4	98.0	1.0	-1.6	104.0	4.0	105.0
Cc1csc(SCc2ccccc2C(=O)O)n1	-0.1	3.0*[inhibitor]	-5.0	3.0*[inhibitor]	-14.0	0.0	100.0	2.0	102.0
CCOC(=O)c1c(CSc2ccccc2)n(C)c2cc(Br)c(OCC(O)CNC(CO)(CO)CO)cc12 (centres undefined)	x	69.0*[inhibitor]	x	95.0	-10.0	2.7	162.0	35.0	106.0
Nn1c(SCC(=O)NCC2CCCO2)nnc1-c1ccc(OC(F)F)cc1 (centres undefined)	3.2	x	-8.3	x	x	18.7	x	x	x
O=c1o[nH]c(-c2ccccc2)c1C1=NCCCCC1	3.8	73.0*[inhibitor]	-2.1	96.0	-3.0	-4.5	101.0	-2.0	102.0
CCCCCCn1c2c(c(=N)c3c1CCC3)CCC2	0.8	98.0	-6.1	98.0	-2.0	21.3	x	x	x
Clc1ccc(/C(Cc2nc3ccccc3[nH]2)=N\Nc2ccccc2)cc1	8.9	110.0	-14.1	153.0*	42.0	4.0	138.0	13.0	108.0
Cc1ccc(C)c(NC(=O)c2cc(-c3ccccc3)nn2-c2ccccc2)c1	5.3	60.0*[inhibitor]	14.7	96.0	-1.0	4.7	110.0	6.0	103.0
N=C1CCCN1CC(=O)c1ccc(Cl)cc1	11.7	131.0*	-7.2	106.0	0.0	13.5	95.0	-6.0	96.0
CN(C)CCCNc1ccc(-c2cc(Nc3cccc(Cl)c3)ncn2)cn1	25.9	93.0	41.8	159.0*	15.0	35.2	137.0	14.0	106.0

Source: PubChem
